Assay results pooled from the literature.
Each line is one published result; the experiments were not run side by side.

COc1cc2c(=O)n(CCN(C)C)c3c4cc5c(cc4ncc3c2cc1OC)OCO5 — IC50 (RPMI 8402; cell growth or viability; MTT; 96 h): 2 nM
O=C(O)c1ccc(C(c2c[nH]c3ccccc23)c2c[nH]c3ccccc23)cc1 — IC50 (LNCaP; cell growth or viability; MTT; 48 h): 21000 nM
C[C@H](Nc1ncnc2nc[nH]c12)c1cc2cccc(Cl)c2c(=O)n1-c1ccccc1 — IC50 (CD4+ T; lymphocyte proliferation; inhibitor): 100 nM
CC(=O)c1ccc(/N=N/c2cc(/C=C/C(=O)O)ccc2O)cc1 — IC50 (PaCa-2; cell growth or viability; MTT): > 50000 nM
Cn1cc(C(c2cccc(/C=C/C(=O)O)c2)c2cn(C)c3ccccc23)c2ccccc21 — IC50 (LNCaP; cell growth or viability; MTT; 48 h): > 20000 nM
COc1ccc(-c2nc(OCc3cn(CC(=O)Nc4cccc(OC)c4)nn3)c3ccccc3n2)cc1 — IC50 (WRL68; cell growth or viability; MTT; 72 h): 82700 nM
COc1cc(-c2[o+]c3cc(O)cc(O)c3cc2O[C@@H]2O[C@H](CO)[C@@H](O)[C@H](O)[C@H]2O)ccc1O — IC50 (SW780; cell growth or viability; ATP luminescence; 72 h): 137000 nM
O=C(O)/C=C/c1ccc(O)cc1 — IC50 (PaCa-2; cell growth or viability; MTT): > 50000 nM
O=c1c(O[C@@H]2O[C@H](CO)[C@H](O)[C@H](O)[C@H]2O)c(-c2ccc(O)c(O)c2)oc2cc(O)cc(O)c12 — IC50 (SW780; cell growth or viability; ATP luminescence; 72 h): 136000 nM
NCc1cc2c(-c3ccccc3)n[nH]c2c(Nc2ccccc2)n1 — IC50 (MIA PaCa-2; cell growth or viability; MTS; 48 h): 2300 nM
COc1cc(-c2oc3cc(O)cc(O)c3c(=O)c2O)ccc1O — IC50 (SW780; cell growth or viability; ATP luminescence; 72 h): 12500 nM
Cn1cc(C(c2ccc(/C=C/C(=O)O)s2)c2cn(C)c3ccccc23)c2ccccc21 — IC50 (LNCaP; cell growth or viability; MTT; 48 h): > 20000 nM
COc1cccc2c1C(=O)c1c(O)c3c(c(O)c1C2=O)C[C@@](O)(C(=O)CO)C[C@@H]3O[C@H]1C[C@H](N)[C@H](O)[C@H](C)O1 — IC50 (MIA PaCa-2; cell growth or viability; MTS; 48 h): 49 nM
CCCCC1=CC2C=CC=CC1C2C1CCCCC1=O (centres unmarked) — IC50 (Jurkat; cell growth or viability; flow cytometry): 37 nM
CN1CCN(c2ccc3nc(-c4c(N)c5c(F)cccc5[nH]c4=O)[nH]c3c2)CC1 — IC50 (SW780; cell growth or viability; MTT; 5 days): 450 nM
COc1cc(Nc2nccc(-c3cnn4nc(OC)ccc34)n2)cc(C(F)(F)F)c1 — IC50 (COV434; cell growth or viability; ATP luminescence): 500 nM
COc1c2c(cc3c1OCO3)[C@]13C=C[C@H](OC)C[C@H]1N(C2)C[C@H]3OC(=O)c1cccc(C)c1 — IC50 (MOLT-4; cell growth or viability; WST-1): > 10000 nM
OC[C@H]1O[C@@H](Oc2cc3c(O)cc(O)cc3[o+]c2-c2ccc(O)c(O)c2)[C@H](O)[C@@H](O)[C@H]1O — IC50 (SW780; cell growth or viability; ATP luminescence; 72 h): 84500 nM
COc1cc2nccc(Oc3ccc(NC(=O)C4(C(=O)Nc5ccc(F)cc5)CC4)cc3)c2cc1OC — IC50 (Rh4; cell growth or viability; 72 h): 3090 nM
CC(C)(C)SCCCC1=CC2C=CC=CC1C2C1CCCCC1=O (centres unmarked) — IC50 (Jurkat; cell growth or viability; flow cytometry): 57 nM
CC(C)(C)OC(=O)NCCOc1cc(NC(=O)c2cnccn2)c2ncccc2c1 — IC50 (MIA PaCa-2; cell growth or viability; MTT; 72 h): < 1000 nM
CCOc1cc(OCC)cc(C(=O)O[C@@H]2CN3Cc4c(cc5c(c4OC)OCO5)[C@@]24C=C[C@H](OC)C[C@@H]34)c1 — IC50 (MOLT-4; cell growth or viability; WST-1): 7600 nM
O=C(O)/C=C/c1ccc(C(c2c[nH]c3ccccc23)c2c[nH]c3ccccc23)s1 — IC50 (LNCaP; cell growth or viability; MTT; 48 h): 55000 nM
CC(=O)c1cccc(N=Nc2c(C(=O)O)cc(O)c(O)c2O)c1 — IC50 (PaCa-2; cell growth or viability; MTT): 9600 nM
N#CCCCC1=CC2C=CC=CC1C2C1CCCCC1=O (centres unmarked) — IC50 (Jurkat; cell growth or viability; flow cytometry): 69 nM
CC(C)C[C@H](NC(=O)[C@H](Cc1ccccc1)NC(=O)c1cnccn1)B(O)O — IC50 (LOU-NH91; cell growth or viability; ATP luminescence): 11 nM
COc1cccc(C(=O)O[C@@H]2CN3Cc4c(cc5c(c4OC)OCO5)[C@@]24C=C[C@H](OC)C[C@@H]34)c1 — IC50 (MOLT-4; cell growth or viability; WST-1): > 10000 nM
C[C@@H](Oc1cc(-c2cnn(C3CCNCC3)c2)cnc1N)c1c(Cl)ccc(F)c1Cl — IC50 (Rh4; cell growth or viability; 72 h): 580 nM
O=C1CCCCC1C1C2C=CC=CC1C(CCCCOC1CCCCO1)=C2 (centres unmarked) — IC50 (Jurkat; cell growth or viability; flow cytometry): 135 nM
C#Cc1cccc(Nc2ncnc3cc(OCCOC)c(OCCOC)cc23)c1 — IC50 (PaCa-2; cell growth or viability; MTT): 60 nM
Cc1[nH]c(/C=C2\C(=O)Nc3ccc(S(=O)(=O)N(C)c4cccc(Cl)c4)cc32)c(C)c1C(=O)N1CCN(C)CC1 — IC50 (Rh4; cell growth or viability; 72 h): 2210 nM
FC(F)(F)c1ccc(C(c2c[nH]c3ccccc23)c2c[nH]c3ccccc23)cc1 — IC50 (LNCaP; cell growth or viability; MTT; 48 h): 13000 nM
